Data reported in paper PMC10692362 (Acta Pharmaceutica Sinica. B, 2023).
Read-outs that look alike come from different tables or passages of the source.

How the values were obtained:
[1] = target: T1, human ERα LBD (Homo sapiens, UniProt P03372); experiment: Competitive fluorescence polarization binding assay, ERα; conditions: for RBA ERα: IC50 estradiol/IC50 compound × 100, estradiol = 100%; for α/β ratio: ratio of RBA ERα to RBA ERβ
T1 sequence (P03372 311-547 limits assumed): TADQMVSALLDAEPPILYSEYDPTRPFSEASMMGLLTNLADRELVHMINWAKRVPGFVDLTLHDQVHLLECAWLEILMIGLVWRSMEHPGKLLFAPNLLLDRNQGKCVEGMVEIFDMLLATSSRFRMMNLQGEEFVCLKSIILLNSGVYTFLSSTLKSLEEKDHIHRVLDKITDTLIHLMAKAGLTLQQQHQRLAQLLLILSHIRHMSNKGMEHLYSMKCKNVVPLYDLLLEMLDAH

[2] = target: human ERβ LBD (Homo sapiens, UniProt Q92731); experiment: Competitive fluorescence polarization binding assay, ERβ; conditions: for RBA ERβ: IC50 estradiol/IC50 compound × 100, estradiol = 100%
[3] = system: MCF-7 cells; experiment: Cell viability assay; type: cell-based, human; conditions: Homo sapiens, MCF7, 72 h, read-out: MCF-7 IC50
[4] = system: T-47D cells; experiment: Cell viability assay; type: cell-based, human; conditions: Homo sapiens, T47D, 72 h, read-out: T-47D IC50
[5] = system: T-47D^D538G cells; experiment: Cell viability assay; type: cell-based, human; conditions: Homo sapiens, 72 h, read-out: T-47D^D538G IC50
[6] = system: T-47D^Y537S cells; experiment: Cell viability assay; type: cell-based, human; conditions: Homo sapiens, 72 h, read-out: T-47D^Y537S IC50
[7] = system: LCC-2 cells; experiment: Cell viability assay on tamoxifen-resistant LCC-2 cells; type: cell-based; conditions: Homo sapiens, LCC2, read-out: LCC-2 IC50
[8] = system: MCF-10A cells; type: cell-based, human; conditions: TI = IC50 MCF-10A / IC50 MCF-7
[9] = target: T2, ERα (Homo sapiens, UniProt P03372); experiment: cell-based; type: cell-based; conditions: for Agonist mode ERα Eff (%E2): control as 0%, 10 nmol/L E2 as 100%
T2 sequence (P03372 1-595): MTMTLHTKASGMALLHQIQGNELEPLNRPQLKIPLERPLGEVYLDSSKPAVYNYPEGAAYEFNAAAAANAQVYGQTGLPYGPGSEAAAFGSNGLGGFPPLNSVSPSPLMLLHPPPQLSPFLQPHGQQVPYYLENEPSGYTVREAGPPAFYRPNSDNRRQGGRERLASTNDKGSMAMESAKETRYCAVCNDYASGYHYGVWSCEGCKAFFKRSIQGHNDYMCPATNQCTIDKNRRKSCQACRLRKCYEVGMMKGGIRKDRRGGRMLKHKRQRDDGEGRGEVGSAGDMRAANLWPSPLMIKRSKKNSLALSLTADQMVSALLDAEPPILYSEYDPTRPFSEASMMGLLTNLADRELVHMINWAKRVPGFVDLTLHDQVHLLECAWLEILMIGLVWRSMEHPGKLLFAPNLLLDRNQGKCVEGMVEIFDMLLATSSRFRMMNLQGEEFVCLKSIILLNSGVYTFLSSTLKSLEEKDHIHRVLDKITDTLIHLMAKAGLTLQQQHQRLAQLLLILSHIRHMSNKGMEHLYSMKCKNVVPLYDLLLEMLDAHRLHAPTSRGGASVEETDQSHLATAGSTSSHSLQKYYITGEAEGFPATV

[10] = target: ERβ (Homo sapiens, UniProt Q92731); experiment: ER transcriptional activity; type: cell-based; conditions: for Agonist mode ERβ Eff (%E2): control as 0%, 10 nmol/L E2 as 100%; for Antagonist mode ERβ Eff (%E2): with 10 nmol/L 17β-estradiol
[11] = target: T2, ERα; experiment: Immunoblot analysis of ERα degradation in MCF-7 cells; type: cell-based; conditions: MCF-7 cells; for ERα degradation (immunoblot): 1 or 5 μmol/L
[12] = system: MCF-7 tumor xenograft; experiment: MCF-7 tumor xenograft model in BALB/c nude mice; type: in vivo; conditions: 4 mg/kg ip every other day, Day 32
Method in brief: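 Female BALB/c nude mice (15–18 g, 5 weeks old) received 1 × 10⁷ MCF-7 cells in 100 μL PBS into the right axillary mammary fat pad. Tumour volume (W² × L × 0.5) and body weight were measured every 2 days. Mice were sacrificed on Day 33. Tumours were assessed by IHC (Ki-67, ERα) and ERα Western blot.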

Sequence of human ERβ LBD (Q92731 264-498 limits assumed): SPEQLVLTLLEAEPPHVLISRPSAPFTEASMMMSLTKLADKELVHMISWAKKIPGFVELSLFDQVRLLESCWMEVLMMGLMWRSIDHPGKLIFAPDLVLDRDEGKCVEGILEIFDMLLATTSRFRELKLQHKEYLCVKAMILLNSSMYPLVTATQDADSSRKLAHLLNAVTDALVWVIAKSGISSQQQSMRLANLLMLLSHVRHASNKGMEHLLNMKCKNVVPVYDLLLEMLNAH
Sequence of ERβ (Q92731 whole entry): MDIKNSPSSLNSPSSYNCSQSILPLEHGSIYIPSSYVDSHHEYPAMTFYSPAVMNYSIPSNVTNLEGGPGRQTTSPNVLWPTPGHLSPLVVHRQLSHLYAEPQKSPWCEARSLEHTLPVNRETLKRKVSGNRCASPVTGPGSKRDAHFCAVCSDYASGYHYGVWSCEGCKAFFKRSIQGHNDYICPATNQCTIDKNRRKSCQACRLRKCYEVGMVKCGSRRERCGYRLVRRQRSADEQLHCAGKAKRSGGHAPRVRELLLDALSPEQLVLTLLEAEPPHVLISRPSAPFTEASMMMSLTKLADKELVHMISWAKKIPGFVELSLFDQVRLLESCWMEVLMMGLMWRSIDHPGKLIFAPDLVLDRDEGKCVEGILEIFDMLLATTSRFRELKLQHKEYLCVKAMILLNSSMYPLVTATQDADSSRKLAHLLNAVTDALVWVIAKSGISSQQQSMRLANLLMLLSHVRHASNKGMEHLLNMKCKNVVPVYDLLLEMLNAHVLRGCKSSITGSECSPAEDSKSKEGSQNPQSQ

COc1ccc(N(CC(F)(F)F)S(=O)(=O)C2CC3OC2C(c2ccc(O)cc2)=C3c2ccc(NC(=O)C=C(C)C)cc2)cc1 (stereo not shown) [Compound 29f, N-(4-(3-(4-Hydroxyphenyl)-5-(N-(4-methoxyphenyl)-N-(2,2,2-trifluoroethyl)sulfamoyl)-7-oxabicyclo[2.2.1]hept-2-en-2-yl)phenyl)-3-methylbut-2-enamide]
RBA ERα [1]: 14.48 ± 0.65%
α/β ratio [1]: 8.83
Ki ([1]; read-out: Ki ERα): 0.19 nM
RBA ERβ [2]: 1.64 ± 0.45%
Ki ([2]; read-out: Ki ERβ): 4.07 nM
IC50 [3]: 94 ± 1 nM
IC50 [4]: 8580 ± 360 nM
IC50 [5]: 8530 ± 470 nM
IC50 [6]: > 31000 nM
IC50 [7]: 15100 ± 1370 nM
TI (therapeutic index) [8]: 54.89
Agonist mode ERα Eff (%E2) [9]: 65 ± 5 %E2
EC50 ([9]; read-out: Agonist mode ERα EC50, HEK-293T luciferase): 4910 nM
IC50 ([9]; read-out: Antagonist mode ERα IC50, with 10 nmol/L 17β-estradiol): 210 nM
Antagonist mode ERα Eff (%E2) ([9]; with 10 nmol/L 17β-estradiol): 35 ± 2 %E2
Agonist mode ERβ Eff (%E2) [10]: 9 ± 2 %E2
Antagonist mode ERβ Eff (%E2) [10]: 13 ± 1 %E2
ERα degradation (immunoblot) at 1 μmol/L [11]: efficient ability to degrade ERα
ERα degradation (immunoblot) [11]: effective in inducing ERα degradation

CCN(c1ccc(O)cc1)S(=O)(=O)C1CC2OC1C(c1ccc(O)cc1)=C2c1ccc(NC(=O)C=C(C)C)cc1 (stereo not shown) [Compound 29i, N-(4-(5-(N-Ethyl-N-(4-hydroxyphenyl)sulfamoyl)-3-(4-hydroxyphenyl)-7-oxabicyclo[2.2.1]hept-2-en-2-yl)phenyl)-3-methylbut-2-enamide]
Ki [1]: 0.09 nM
RBA ERα [1]: 29.85 ± 1.09%
α/β ratio [1]: 5.83
Ki [2]: 1.3 nM
RBA ERβ [2]: 5.12 ± 0.39%
IC50 [3]: 71 ± 27 nM
IC50 [4]: 3490 ± 60 nM
IC50 [5]: 4250 ± 190 nM
IC50 [6]: 1890 ± 170 nM
IC50 [7]: 4070 ± 130 nM
TI (therapeutic index) [8]: 122.82
IC50 [9]: 66 nM
Agonist mode ERα Eff (%E2) [9]: 15 ± 2 %E2
Antagonist mode ERα Eff (%E2) ([9]; with 10 nmol/L 17β-estradiol): 62 ± 5 %E2
IC50 [10]: 1020 nM
Agonist mode ERβ Eff (%E2) [10]: 34 ± 2 %E2
Antagonist mode ERβ Eff (%E2) [10]: 78 ± 2 %E2
ERα degradation (immunoblot) at 1 μmol/L [11]: efficient ability to degrade ERα
ERα degradation (immunoblot) [11]: effective in inducing ERα degradation

CC/C(=C(\c1ccc(O)cc1)c1ccc(OCCN(C)C)cc1)c1ccccc1 [Compound 4-OHT, 4-hydroxytamoxifen, reference compound]
IC50 [3]: 670 ± 80 nM
IC50 [4]: 1950 ± 200 nM
IC50 [5]: 9130 ± 600 nM
IC50 [6]: 8900 ± 280 nM
IC50 [7]: 22200 ± 1930 nM
Antagonist mode ERβ Eff (%E2) [10]: 11 ± 3 %E2

CC/C(=C(\c1ccccc1)c1ccc(OCCN(C)C)cc1)c1ccccc1 [tamoxifen, reference compound]
TGI (tumor growth inhibition) [12]: 87%

CC(C)CC(=O)Nc1ccc(C2=C(c3ccc(O)cc3)[C@H]3O[C@@H]2CC3S(=O)(=O)N(CC(F)(F)F)c2ccc(O)cc2)cc1 (mixture of isomers) [Compound 29k, N-(4-((1R,4R)-3-(4-Hydroxyphenyl)-5-(N-(4-hydroxyphenyl)-N-(2,2,2-trifluoroethyl)sulfamoyl)-7-oxabicyclo[2.2.1]hept-2-en-2-yl)phenyl)-3-methylbutanamide]
Ki [1]: 1.15 nM
RBA ERα [1]: 2.41 ± 0.21%
α/β ratio [1]: 1.66
Ki [2]: 4.6 nM
RBA ERβ [2]: 1.45 ± 0.12%
IC50 [3]: 1060 ± 190 nM
IC50 [4]: > 31000 nM
IC50 [5]: > 31000 nM
IC50 [6]: > 31000 nM
ERα degradation (immunoblot) [11]: impaired degradation ability
